In general, EC50 refers to the concentration giving half of the maximal effect. Broadly, the Emax is the maximal effect, on the per cent scale that the assay sets. A word on the pKa: it is the negative logarithm of the acid dissociation constant.

The text below walks through data of ChEMBL document CHEMBL4020838, “The Discovery of ( S)-1-(6-(3-((4-(1-(Cyclopropanecarbonyl)piperidin-4-yl)-2-methylphenyl)amino)-2,3-dihydro-1 H-inden-4-yl)pyridin-2-yl)-5-methyl-1 H-pyrazole-4-carboxylic Acid, a Soluble Guanylate Cyclase Activator Specifically Designed for Topical Ocular Delivery as a Therapy for Glaucoma” (J Med Chem, 2018).

Data set [1] can be described thus: Activation of HUVEC-derived soluble guanylate cyclase expressed in CHOK1 cells assessed as increase in cGMP production after 1 hr by HTRF assay. The data set is classed as cell-based. In a few lines:
(§1)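 High-throughput assay in Chinese hamster ovary cells expressing sGC. cGMP was measured across a dose range. EC50 and Emax (maximal cGMP produced) were taken from the dose-response curve.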
Background: In TR-FRET formats the signal depends on donor and acceptor labels being close together.

The subject of data set [2] is Oryctolagus cuniculus. As to the kind of experiment: Toxicity in New Zealand albino rabbit eye up to 300 ug administered as single topical dose measured up to 24 hrs post dose. The following applies: in vivo, topical_or_ocular.
The subject of data set [3] is Cynomolgus monkey. Kind of data set: Reduction of intraocular pressure in laser-induced ocular hypertensive cynomolgus monkey at 300 ug administered as single topical dose. It is filed as functional. The following applies: Macaca fascicularis. In a few lines:
(§2)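 Cynomolgus monkeys with laser-induced elevated IOP received a single topical ocular dose of 300 μg in a 30 μL drop. IOP and ocular signs were observed after dosing.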

Data set [4] is described as follows: Activation of soluble guanylate cyclase in human GTM3 cells assessed as increase in cGMP production after 30 mins by fluorescence assay. The data set is classed as cell-based. In a few lines:
(§3)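 Immortalized glaucomatous trabecular meshwork (GTM-3) cells expressing endogenous levels of sGC were used. cGMP was read across a dose range. EC50 and Emax were derived from the dose-response curve.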

The species entered for data set [5] is Homo sapiens. Kind of data set: Activation of HUVEC-derived soluble guanylate cyclase expressed in CHOK1 cells assessed as increase in cGMP production after 1 hr by HTRF assay relative to 1-{6-[5-chloro-2-({4-[trans-4-(trifluoromethyl)cyclohexyl]-benzyl}oxy)phenyl)pyridin-2-yl)-5-(trifluoromethyl)-1H-pyrazole-4-carboxylic acid. It is filed as cell-based. The method, boiled down:
as §1

In data set [6] the test system is Cynomolgus monkey. As to the kind of experiment: Toxicity in laser-induced ocular hypertensive cynomolgus monkey assessed as ocular irritation at 300 ug administered as single topical dose. Also noted: species or system Macaca fascicularis. The following applies: in vivo, topical_or_ocular. The method, boiled down:
as §2

Data set [7] is filed under the species Homo sapiens. As to the kind of experiment: Activation of soluble guanylate cyclase in human GTM3 cells assessed as increase in cGMP production after 30 mins by fluorescence assay relative to 1-{6-[5-chloro-2-({4-[trans-4-(trifluoromethyl)cyclohexyl]-benzyl}oxy)phenyl)pyridin-2-yl)-5-(trifluoromethyl)-1H-pyrazole-4-carboxylic acid. The data set is classed as cell-based. In a few lines: as §3

For data set [8], the system named is Cynomolgus monkey. Kind of data set: Reduction of intraocular pressure in laser-induced ocular hypertensive cynomolgus monkey at 100 ug administered as single topical dose measured at 6 hr post dose relative to control. The data set is classed as functional, Macaca fascicularis. More on the design: scale not given: the % may be the effect or the level left. The method, boiled down: (§4)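 Cynomolgus monkeys with laser-induced elevated IOP received one 30 μL topical ocular drop containing 100 μg of compound, formulated as a suspension. Percent IOP reduction was recorded at 6 h and at 24 h after dosing.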

Data set [9] has as its system Oryctolagus cuniculus. As to the kind of experiment: Toxicity in New Zealand albino rabbit assessed as ocular discharge at 300 ug administered as single topical dose measured up to 24 hrs post dose. The settings on record: in vivo, topical_or_ocular.
Data set [10] relates to Oryctolagus cuniculus. As to the kind of experiment: Toxicity in New Zealand albino rabbit assessed as conjunctival hyperemia at 300 ug administered as single topical dose measured up to 24 hrs post dose. The following applies: in vivo, topical_or_ocular.
Data set [11] has as its system Cynomolgus monkey. Kind of data set: Toxicity in laser-induced ocular hypertensive cynomolgus monkey assessed as ocular discharge at 300 ug administered as single topical dose. Also noted: species or system Macaca fascicularis. The settings on record: in vivo, topical_or_ocular. The method, boiled down:
as §2

The test system of data set [12] is Cynomolgus monkey. Kind of data set: Reduction of intraocular pressure in laser-induced ocular hypertensive cynomolgus monkey at 100 ug administered as single topical dose measured at 24 hrs post dose relative to control. It is filed as functional, Macaca fascicularis. More on the design: scale not given: the % may be the effect or the level left. The method, boiled down:
as §4

In data set [13] the test system is Cynomolgus monkey. Kind of data set: Toxicity in laser-induced ocular hypertensive cynomolgus monkey assessed as conjunctival hyperemia at 300 ug administered as single topical dose. Also noted: species or system Macaca fascicularis. The settings on record: in vivo, topical_or_ocular. The method, boiled down:
as §2

Data set [14] relates to Cynomolgus monkey. Kind of data set: Toxicity in laser-induced ocular hypertensive cynomolgus monkey eye at 30 ug administered as single topical dose. More on the design: species or system Macaca fascicularis. The following applies: in vivo, topical_or_ocular.
Data set [15] is described as follows: Dissociation constant, pKa of the compound. The data set is classed as physicochemical.

Molecules are shown by their SMILES. Active and inactive are the calls of the source. No cut-off for these calls is given here.

Take `CCc1c(C)sc(-c2cccc(-n3ncc(C(=O)O)c3C(F)(F)F)n2)c1COc1ccc(C2CCN(C(=O)C3CC3)CC2)cc1C`: the 50% effective concentration (EC50) in [1] (CHO-K1, 1 h) came out at 1 nM; in data set [4] (Homo sapiens, GTM3, 0.5 h), 12 nM. Further, the Activity result in the data set on Oryctolagus cuniculus [2] is given as “Non-Toxic”; in the data set with Cynomolgus monkey [6] it was “Toxic”. Further, in the data set with Cynomolgus monkey [3], the result was Active. The maximal response (Emax) came out at 101% in the data set listed under Homo sapiens [5] and 93% in the data set listed under Homo sapiens [7].
Take `CCC(=O)N1CCC(c2ccc(OCc3ccsc3-c3cccc(-n4ncc(C(=O)O)c4C(F)(F)F)n3)c(C)c2)CC1`: the Activity was 17% with Cynomolgus monkey [8]; “Toxic” in the data set on Oryctolagus cuniculus [9]; “Toxic” in the data set with Oryctolagus cuniculus [10]; “Toxic” in the data set with Cynomolgus monkey [11]; 10% with Cynomolgus monkey [12]; “Toxic” in the data set on Cynomolgus monkey [13]. Moreover, the concentration giving a half-maximal response (EC50) in [1] (CHO-K1, 1 h) is 5.5 nM; in [4] (Homo sapiens, GTM3, 0.5 h), 370 nM. The maximal response (Emax) stood at 100% in the data set filed under Homo sapiens [5] and 97% in the data set listed under Homo sapiens [7].
Consider `CCc1cc(OCC2=C(c3cccc(-n4ncc(C(=O)O)c4C)n3)CCCC2C)ccc1C1CCN(C(=O)C2CC2)CC1` (single isomer, unassigned; (+)), for which the concentration for a half-maximal effect (EC50) in [1] is less than 0.5 nM; in data set [4] (Homo sapiens, GTM3, 0.5 h), 9 nM. In addition, the Activity result in the data set on Oryctolagus cuniculus [2] and in the data set with Cynomolgus monkey [14] was “Non-Toxic” in each case.
Regarding `Cc1cc2c(c(-c3cccc(-n4ncc(C(=O)O)c4C(F)(F)F)n3)c1)C(Nc1ccc(C3CCN(C(=O)C4CC4)CC3)cc1C)CC2` (single isomer, unassigned; (+)), the pKa in data set [15] is 3.1. Further, the EC50 was 1 nM in data set [1] and 55 nM in data set [4] (Homo sapiens, GTM3, 0.5 h).
`Cc1cc(C2CCN(C(=O)C3CC3)CC2)ccc1NC1CCc2cccc(-c3cccc(-n4ncc(C(=O)O)c4C)n3)c21` (stereo in doubt; (+)-23) showed a pKa in [15] of 4.3. In addition, the figures for the concentration for a half-maximal effect (EC50) in [1] and in [4] were less than 0.5 nM and 5 nM, respectively. Besides, the Activity result with Oryctolagus cuniculus [2] and in the data set with Cynomolgus monkey [14] was “Non-Toxic” throughout.
